Our source for the IC50 and inhibition in vivo values is ChEMBL document CHEMBL2203154, “Synthesis, characterization and biological studies of diosgenyl analogues” (Bioorg Med Chem Lett, 2012).

One assay deals with MDA-MB-231. In words: Cytotoxicity against human MDA-MB-231 cells after 48 hrs by MTT assay. The assay is classed as functional, cell-based. The following applies: MDA-MB-231, 48 h. The gist of the method: (§1)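 MTT assay on tumor cells exposed to compound for 48 h. IC50 is the concentration (μM) that inhibits growth by 50% relative to untreated cells. Values are means of at least 3 independent assays per compound.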

In a further assay the test system is HepG2. Nature of the assay: Cytotoxicity against human HepG2 cells after 48 hrs by MTT assay. The assay is classed as functional, cell-based. Particulars: HepG2, 48 h. The gist of the method:
as §1
(In general: Tetrazolium assays rely on reduction of a dye to a coloured formazan, in cell work by metabolically active cells.)

Assay [1] can be described thus: Cytotoxicity against mouse C26 cells after 48 hrs by MTT assay. The assay is classed as functional, cell-based. The following applies: C26, 48 h. The gist of the method: as §1
The subject of assay [2] is Mus musculus. Nature of the assay: Antiinflammatory activity in Kunming mouse assessed as inhibition of xylene-induced ear edema at 100 mg/kg, po administered for 3 days followed by xylene-challenge at 2 hrs post-last dose measured after 1 hr relative to vehicle-treated control. It counts as functional. The gist of the method: (§2)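 Oral gavage in mice, test compounds suspended in 0.5% CMC at 100 mg/kg; aspirin group at 50 mg/kg. Ear edema induced with xylene; inhibition calculated versus the CMC vehicle group. Ten animals per group; data as mean ± SD, with significance versus CMC at p<0.05 or p<0.01.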

Assay [3] deals with Mus musculus. Nature of the assay: Antiinflammatory activity in Kunming mouse assessed as inhibition of xylene-induced ear edema at 50 mg/kg, po administered for 3 days followed by xylene-challenge at 2 hrs post-last dose measured after 1 hr relative to vehicle-treated control. The assay is classed as functional. The gist of the method: as §2

For the compound `C[C@@H]1CC[C@@]2(OC1)O[C@H]1C[C@H]3[C@@H]4CC=C5C[C@@H](O[C@@H]6O[C@H](CO)[C@@H](O[C@@H]7O[C@H](CO)[C@@H](O)[C@H](O)[C@H]7O)[C@H](O)[C@H]6O[C@@H]6O[C@@H](C)[C@H](O)[C@@H](O)[C@H]6O)CC[C@]5(C)[C@H]4CC[C@]3(C)[C@H]1[C@@H]2C` [DELTONIN], the half-inhibitory concentration (IC50) (in general, the midpoint of a concentration-inhibition curve) is 1.58 µM with MDA-MB-231, 7.66 µM with HepG2 and 1.22 µM in assay [1].

For `CC(=O)Oc1ccccc1C(=O)O[C@H]1CC[C@@]2(C)C(=CC[C@H]3[C@@H]4C[C@@H]5O[C@]6(CC[C@@H](C)CO6)[C@@H](C)[C@@H]5[C@@]4(C)CC[C@@H]32)C1`, the IC50 (in the assay on MDA-MB-231; in the assay on HepG2; in assay [1]) was greater than 50 µM throughout. For the same compound, in the assay with Mus musculus [2], the inhibition in vivo (in general, the drop in the measured response relative to a control, in per cent) at 100 mg/kg is 46.5%.

For the compound `C[C@@H]1CC[C@@]2(OC1)O[C@H]1C[C@H]3[C@@H]4CC=C5C[C@@H](OC(=O)[C@H](C)N)CC[C@]5(C)[C@H]4CC[C@]3(C)[C@H]1[C@@H]2C`, the IC50 (in the assay on MDA-MB-231; with HepG2; in assay [1]) was greater than 50 µM throughout. For the same compound, the inhibition in vivo at 100 mg/kg in the assay with Mus musculus [2] came out at 28.6%.

As to `CC(=O)Oc1ccccc1C(=O)NCC(=O)O[C@H]1CC[C@@]2(C)C(=CC[C@H]3[C@@H]4C[C@@H]5O[C@]6(CC[C@@H](C)CO6)[C@@H](C)[C@@H]5[C@@]4(C)CC[C@@H]32)C1`, the half-maximal inhibitory concentration (IC50) (with MDA-MB-231; with HepG2; in assay [1]) was greater than 50 µM throughout. In addition, the inhibition in vivo at 100 mg/kg in the assay with Mus musculus [2] came to 39.1%.

Regarding `C[C@@H]1CC[C@@]2(OC1)O[C@H]1C[C@H]3[C@@H]4CC=C5C[C@@H](OC(=O)CC[C@@H](N)C(=O)O[C@H]6CC[C@@]7(C)C(=CC[C@H]8[C@@H]9C[C@@H]%10O[C@]%11(CC[C@@H](C)CO%11)[C@@H](C)[C@@H]%10[C@@]9(C)CC[C@@H]87)C6)CC[C@]5(C)[C@H]4CC[C@]3(C)[C@H]1[C@@H]2C`, the half-maximal inhibitory concentration (IC50) (in the assay on MDA-MB-231; in the assay with HepG2; in assay [1]) was greater than 50 µM in each case. The inhibition in vivo at 100 mg/kg in the assay with Mus musculus [2] amounted to 19.1%.

As for `C[C@@H]1CC[C@@]2(OC1)O[C@H]1C[C@H]3[C@@H]4CC=C5C[C@@H](OC(=O)CN)CC[C@]5(C)[C@H]4CC[C@]3(C)[C@H]1[C@@H]2C` [GLYCINE DIOSGENYL ESTER], the values for the IC50 (with MDA-MB-231; in the assay with HepG2; in assay [1]) were 48.2 µM, greater than 50 µM and greater than 50 µM, respectively. In addition, in the assay with Mus musculus [2], the inhibition in vivo at 100 mg/kg was 30.6%.

For `C[C@@H]1CC[C@@]2(OC1)O[C@H]1C[C@H]3[C@@H]4CC=C5C[C@@H](OC(=O)[C@H](C)NC(=O)c6ccccc6O)CC[C@]5(C)[C@H]4CC[C@]3(C)[C@H]1[C@@H]2C`, the IC50 (in the assay with MDA-MB-231; with HepG2; in assay [1]) was greater than 50 µM throughout. Further, in the assay on Mus musculus [2], the inhibition in vivo at 100 mg/kg came out at 35.8%.

For `C[C@@H]1CC[C@@]2(OC1)O[C@H]1C[C@H]3[C@@H]4CC=C5C[C@@H](OC(=O)CC[C@@H](NC(=O)c6ccccc6O)C(=O)O[C@H]6CC[C@@]7(C)C(=CC[C@H]8[C@@H]9C[C@@H]%10O[C@]%11(CC[C@@H](C)CO%11)[C@@H](C)[C@@H]%10[C@@]9(C)CC[C@@H]87)C6)CC[C@]5(C)[C@H]4CC[C@]3(C)[C@H]1[C@@H]2C`, the concentration for half-maximal inhibition (IC50) (with MDA-MB-231; in the assay on HepG2; in assay [1]) was greater than 50 µM in each case. Moreover, the inhibition in vivo at 100 mg/kg in the assay with Mus musculus [2] was 30.1%.

In the case of `C[C@@H]1CC[C@@]2(OC1)O[C@H]1C[C@H]3[C@@H]4CC=C5C[C@@H](O)CC[C@]5(C)[C@H]4CC[C@]3(C)[C@H]1[C@@H]2C` [DISOGENIN], the IC50 (in the assay with MDA-MB-231; with HepG2; in assay [1]) was greater than 50 µM throughout. In the assay on Mus musculus [2], the inhibition in vivo at 100 mg/kg was determined as 32.2%.

For `C[C@@H]1CC[C@@]2(OC1)O[C@H]1C[C@H]3[C@@H]4CC=C5C[C@@H](OC(=O)CCCCCNC(=O)c6ccccc6O)CC[C@]5(C)[C@H]4CC[C@]3(C)[C@H]1[C@@H]2C`, the IC50 (in the assay with MDA-MB-231; in the assay with HepG2; in assay [1]) was greater than 50 µM in each case. The inhibition in vivo at 100 mg/kg in the assay on Mus musculus [2] was determined as 42.6%.

For `C[C@@H]1CC[C@@]2(OC1)O[C@H]1C[C@H]3[C@@H]4CC=C5C[C@@H](OC(=O)CCCCCN)CC[C@]5(C)[C@H]4CC[C@]3(C)[C@H]1[C@@H]2C`, the results for the concentration for half-maximal inhibition (IC50) (in the assay with MDA-MB-231; in the assay with HepG2; in assay [1]) were 7.6 µM, 14.6 µM and 4.7 µM, respectively. In the assay with Mus musculus [2], the inhibition in vivo at 100 mg/kg stood at 38.6%.

For `CC(=O)Oc1ccccc1C(=O)O` [ASPIRIN], the inhibition in vivo at 50 mg/kg with Mus musculus [3] was found to be 31.9%.
